Published values pooled from the literature.
Compare with care: the assays were run in different laboratories.
Target: Macrophage-stimulating protein receptor (MST1R, Homo sapiens, UniProt Q04912)

| Compound | test | conditions | quantity | result |
| --- | --- | --- | --- | --- |
| CCc1ccccc1C(=O)Nc1n[nH]c2c(C)c(F)c(C3C(C#N)=C(C)N(C)C(C)=C3C#N)cc12 | cell-free assay, competition with immobilised ligand | 1 µM | remaining binding | 100% |
| Cc1ccc(Nc2nccc(N(C)c3ccc4c(C)n(C)nc4c3)n2)cc1S(N)(=O)=O | cell-free assay | 10 µM | inhibition | -4% |
| CC(C)(C)c1nc2c(s1)c1nc(N)ncc1c1ccc(NS(=O)(=O)c3c(F)cccc3F)c(F)c12 | enzyme activity, inhibitor, radiometric | 1 µM | remaining activity | 116% |
| COc1cccc2c(NCc3ccccc3)nc(-n3c(N)nc4ccccc43)nc12 | target engagement in cells, inhibitor, chemoproteomics | 20 mM | inhibition | -13.2% |
| Cc1ccc(C(=O)NCc2ccsc2)cc1C#Cc1cn(C(C)C)c2ncnc(N)c12 | enzyme activity, inhibitor | 1 µM | activity vs control | 80% |
| O=c1nc(-c2ccccn2)sc2ccccc12 | cell-free assay, competition with immobilised ligand | 1 µM | remaining binding | 100% |
| Nc1ncnc2occ(-c3ccc(NC(=O)Nc4cc(C(F)(F)F)ccc4F)cc3)c12 | cell-free assay | 20 µM | remaining signal | 7.4% |
| CO[C@H]1CC[C@H](CNc2ccc(S(=O)(=O)NC(=O)c3ccc(N4CCN(CC5=C(c6ccc(Cl)cc6)CC(C)(C)CC5)CC4)cc3Oc3cnc4[nH]ccc4c3)cc2[N+](=O)[O-])CC1 | cell-free assay, competition with immobilised ligand | 1 µM | remaining binding | 92% |
| Cc1cnc(NC2CCOCC2)nc1-n1cnc(C(=O)NC(CN)c2cc(F)cc(Cl)c2)c1 (stereo not shown) | enzyme activity, inhibitor, radiometric | 1 µM | remaining activity | 107% |
| CN1CC(Oc2cnc(C#N)cc2-c2ccn3nc(NC(=O)C4CC4)cc3c2)C1 | enzyme activity, inhibitor | 1 µM | inhibition | 5% |
| Cn1nc(C(F)(F)F)cc1-c1cnc(N2CCc3cc(S(=O)(=O)Nc4c(F)cc(Cl)cc4F)cc(N4CCCC4=O)c32)nc1 | cell-free assay, competition with immobilised ligand | 1 µM | remaining binding | 100% |
| Cc1sc(C(=O)NC2COC2)cc1-n1cc(NC(=O)Nc2c(F)cccc2Cl)cn1 | enzyme activity, inhibitor | 10 µM | remaining activity | 96.9% |
| CCN(CC)CCNC(=O)c1c(C)[nH]c(/C=C2\C(=O)Nc3ccc(F)cc32)c1C | enzyme activity, inhibitor | 0.1 µM | remaining activity | 97% |
| O=C(NCc1ncc(C(F)(F)F)cc1Cl)c1ccc2c(c1)C1(CCS(=O)(=O)CC1)[C@H](C1CC1)N2S(=O)(=O)c1ccc(F)cc1 | cell-free assay, competition with immobilised ligand | 1 µM | remaining binding | 99% |
| Cc1[nH]c(/C=C2\C(=O)Nc3ccc(F)cc32)c(C)c1C(=O)N[C@H]1CCN(C(=O)N(C)C)C1 | enzyme activity, inhibitor | 1 µM | remaining activity | 96% |
| COc1cc2c(Nc3ccc(Br)cc3F)ncnc2cc1OCC1CCN(C)CC1 | cell-free assay | 0.5 µM | remaining signal | 93.6% |
| CC1=C(C#N)[C@@H](c2ccc3[nH]nc(C)c3c2)C(C#N)=C(c2ccc(Cl)cc2)N1 | cell-free assay, competition with immobilised ligand | 1 µM | remaining binding | 70.2% |
| COc1cc2ncnc(Nc3ccc(Oc4ccccc4)c(C)c3C)c2cc1OC | enzyme activity, inhibitor | 1 µM | inhibition | -3% |
| N#CCCc1ccc2c(c1)-c1[nH]c3ccc([N+](=O)[O-])cc3c1CC(=O)N2 | cell-free assay | 0.5 µM | remaining signal | 107% |
| CNC(=O)c1cc(Oc2ccc(NC(=O)Nc3ccc(Cl)c(C(F)(F)F)c3)cc2)ccn1 | cell-free assay | 0.3 µM | inhibition | -10% |
| O=C(Nc1cnn(-c2csc(C(=O)NC3COC3)c2)c1)Nc1ccccc1Cl | enzyme activity, inhibitor | 5 µM | remaining activity | 108% |
| Oc1cccc(-c2nc(N3CCOCC3)c3oc4ncccc4c3n2)c1 | cell-free assay | 0.5 µM | remaining signal | 94.3% |
| CCN(CC)c1ccc(C2=NNC(=O)CC2C)cc1[N+](=O)[O-] (stereo not shown) | enzyme activity, inhibitor | 10 µM | remaining activity | 106% |
| CCCOc1ccc(OC)c(F)c1C(=O)c1ccc(C(=O)N[C@@H]2CNC[C@H]2NC(=O)c2ccc3[nH]ncc3c2)cc1 | enzyme activity, inhibitor | 10 µM | remaining activity | 64% |
| CCCCN(CCCC)C(=O)CN1C[C@@H](c2cc(OC)c3c(c2)OCO3)[C@H](C(=O)O)[C@H]1CC(C)(C)CCC | cell-free assay, competition with immobilised ligand | 1 µM | remaining binding | 100% |
| CCN(CC)CCNC(=O)c1c(C)[nH]c(/C=C2\C(=O)Nc3ccc(F)cc32)c1C | cell-free assay | 10 µM | inhibition | -1% |
| CNCc1ccccc1-c1csc([C@@H](C)Nc2nc(C)nc3cc(OC)c(OC)cc23)c1 | cell-free assay, competition with immobilised ligand | 1 µM | remaining binding | 100% |
| CC/C(=N\NC(=O)NCc1cccc(O)c1)c1ccc(O)c(C)c1O | enzyme activity, inhibitor | 0.1 µM | inhibition | -1.5% |
